The values below come from ChEMBL document CHEMBL1153264, “(1,2,3-Triazol-4-yl)benzenamines: synthesis and activity against VEGF receptors 1 and 2” (Bioorg Med Chem Lett, 2009).

Experiment [1] concerns the target T1, Vascular endothelial growth factor receptor 2 (Homo sapiens, UniProt P35968). Nature of the experiment: Inhibition of VEGFR2 by HTRF assay in presence of 2 uM ATP. In short, it runs like this: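 HTRF kinase assay with KDR enzyme (3–4 ng) and biotinylated pGAT substrate. ATP added to start, 45 min at RT. Stopped with EDTA/KF buffer plus Eu-cryptate anti-phosphotyrosine antibody, 2 h RT, then HTRF read. IC50 from 10-point log concentration curves, mean of at least two duplicate runs.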
Background: TR-FRET usually uses a lanthanide donor and a delayed reading to cut background.

Experiment [2] has as its target Vascular endothelial growth factor receptor 1 (Homo sapiens, UniProt P17948). The experiment in a line: Inhibition of VEGFR1 by HTRF assay.
In experiment [3] the target is T1, Vascular endothelial growth factor receptor 2. The experiment in a line: Inhibition of VEGF-induced phosphorylation of VEGFR2 by cell-based ELISA.
Experiment [4] has the same target. Nature of the experiment: Binding affinity to VEGFR2 at IC50 in presence of ATP. The method in brief: (§1)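 ATP competition assay with VEGFR-2. Five concentrations of ³²P ATP across 0-100 µM, each incubated with enzyme for 45 min at RT. Inhibitor was absent or present at two fixed levels.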
Experiment [5] has the same target. Nature of the experiment: Binding affinity to VEGFR2 at IC90 in presence of ATP. In short, it runs like this: as §1
Experiment [6] has as its target Insulin-like growth factor 1 receptor (Homo sapiens) (UniProt P08069). Nature of the experiment: Inhibition of IGF1R at 10 uM.
The target in experiment [7] is Insulin receptor (Homo sapiens) (UniProt P06213). Nature of the experiment: Inhibition of IR at 10 uM.
Experiment [8] deals with Fibroblast growth factor receptor 1 (Homo sapiens) (UniProt P11362). The experiment in a line: Inhibition of FGFR1 at 10 uM.
Chain of Fibroblast growth factor receptor 1 (Homo sapiens) (P11362 22-822 limits assumed): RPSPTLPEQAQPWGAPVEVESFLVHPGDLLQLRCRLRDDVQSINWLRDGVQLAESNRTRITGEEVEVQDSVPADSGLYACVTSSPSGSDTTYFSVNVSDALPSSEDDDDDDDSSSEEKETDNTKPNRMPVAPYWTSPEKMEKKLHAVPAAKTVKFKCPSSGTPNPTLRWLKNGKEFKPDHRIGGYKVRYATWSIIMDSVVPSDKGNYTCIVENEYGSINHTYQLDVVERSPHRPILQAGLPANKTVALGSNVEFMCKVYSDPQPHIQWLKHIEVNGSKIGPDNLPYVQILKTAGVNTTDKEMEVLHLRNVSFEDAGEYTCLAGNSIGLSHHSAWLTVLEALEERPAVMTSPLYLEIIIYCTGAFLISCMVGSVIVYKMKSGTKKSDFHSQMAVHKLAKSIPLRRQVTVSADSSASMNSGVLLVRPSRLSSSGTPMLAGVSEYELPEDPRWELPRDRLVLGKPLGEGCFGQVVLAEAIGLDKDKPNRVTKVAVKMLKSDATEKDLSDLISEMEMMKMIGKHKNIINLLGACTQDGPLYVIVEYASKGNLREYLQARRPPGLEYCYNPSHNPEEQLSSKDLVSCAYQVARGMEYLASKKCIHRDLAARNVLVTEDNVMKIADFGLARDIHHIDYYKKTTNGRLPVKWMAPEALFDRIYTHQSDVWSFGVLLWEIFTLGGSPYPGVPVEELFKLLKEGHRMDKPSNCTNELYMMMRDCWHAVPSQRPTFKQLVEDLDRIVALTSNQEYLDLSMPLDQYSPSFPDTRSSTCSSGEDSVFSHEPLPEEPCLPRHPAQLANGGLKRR
The target of experiment [9] is Receptor-type tyrosine-protein kinase FLT3 (Homo sapiens) (UniProt P36888). Nature of the experiment: Inhibition of Flt3 at 10 uM.
The target of experiment [10] is Epidermal growth factor receptor (Homo sapiens) (UniProt P00533). Nature of the experiment: Inhibition of EGFR at 10 uM.
In experiment [11] the target is Receptor tyrosine-protein kinase erbB-2 (Homo sapiens) (UniProt P04626). Nature of the experiment: Inhibition of ErbB2 at 10 uM.
Experiment [12] deals with Hepatocyte growth factor receptor (Homo sapiens) (UniProt P08581). The experiment in a line: Inhibition of c-Met at 10 uM.
Chain of Hepatocyte growth factor receptor (Homo sapiens) (P08581 whole entry): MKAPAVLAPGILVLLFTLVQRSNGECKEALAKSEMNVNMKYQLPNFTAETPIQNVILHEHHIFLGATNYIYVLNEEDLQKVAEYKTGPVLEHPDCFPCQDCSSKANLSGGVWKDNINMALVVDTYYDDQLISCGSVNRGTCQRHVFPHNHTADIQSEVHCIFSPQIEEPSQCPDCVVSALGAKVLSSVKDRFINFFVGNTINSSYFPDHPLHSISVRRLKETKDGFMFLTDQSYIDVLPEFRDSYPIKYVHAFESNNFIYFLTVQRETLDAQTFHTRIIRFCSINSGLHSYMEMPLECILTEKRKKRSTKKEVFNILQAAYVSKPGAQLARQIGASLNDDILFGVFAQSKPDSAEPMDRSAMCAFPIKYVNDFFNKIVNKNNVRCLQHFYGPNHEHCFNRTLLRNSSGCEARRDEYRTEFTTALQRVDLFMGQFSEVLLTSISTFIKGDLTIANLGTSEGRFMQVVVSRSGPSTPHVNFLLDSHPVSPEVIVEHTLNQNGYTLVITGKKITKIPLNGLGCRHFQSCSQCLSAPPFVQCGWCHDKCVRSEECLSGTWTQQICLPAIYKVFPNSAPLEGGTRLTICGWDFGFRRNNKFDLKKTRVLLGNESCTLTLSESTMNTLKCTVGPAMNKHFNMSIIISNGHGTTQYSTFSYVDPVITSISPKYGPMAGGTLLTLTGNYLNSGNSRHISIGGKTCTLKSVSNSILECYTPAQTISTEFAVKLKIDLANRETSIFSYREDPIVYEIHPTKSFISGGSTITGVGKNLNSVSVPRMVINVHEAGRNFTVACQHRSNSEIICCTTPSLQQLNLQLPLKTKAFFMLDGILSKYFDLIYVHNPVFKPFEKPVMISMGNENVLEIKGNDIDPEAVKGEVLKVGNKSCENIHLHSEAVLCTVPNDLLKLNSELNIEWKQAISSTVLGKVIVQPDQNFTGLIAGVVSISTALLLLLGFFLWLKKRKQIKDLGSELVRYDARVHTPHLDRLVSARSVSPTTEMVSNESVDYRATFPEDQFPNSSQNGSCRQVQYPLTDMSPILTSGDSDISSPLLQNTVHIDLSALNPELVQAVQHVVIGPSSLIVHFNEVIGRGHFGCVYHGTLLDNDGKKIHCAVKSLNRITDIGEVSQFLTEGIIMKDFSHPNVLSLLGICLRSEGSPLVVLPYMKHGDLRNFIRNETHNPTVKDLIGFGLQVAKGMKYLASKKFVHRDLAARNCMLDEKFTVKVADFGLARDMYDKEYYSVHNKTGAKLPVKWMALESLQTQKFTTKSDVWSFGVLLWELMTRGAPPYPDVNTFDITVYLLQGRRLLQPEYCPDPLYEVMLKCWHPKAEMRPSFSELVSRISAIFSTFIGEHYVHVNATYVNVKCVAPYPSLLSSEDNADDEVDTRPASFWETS
For experiment [13], the target named is Macrophage-stimulating protein receptor (Homo sapiens) (UniProt Q04912). Nature of the experiment: Inhibition of Ron at 10 uM.
Chain of Macrophage-stimulating protein receptor (Homo sapiens) (Q04912 25-304 limits assumed): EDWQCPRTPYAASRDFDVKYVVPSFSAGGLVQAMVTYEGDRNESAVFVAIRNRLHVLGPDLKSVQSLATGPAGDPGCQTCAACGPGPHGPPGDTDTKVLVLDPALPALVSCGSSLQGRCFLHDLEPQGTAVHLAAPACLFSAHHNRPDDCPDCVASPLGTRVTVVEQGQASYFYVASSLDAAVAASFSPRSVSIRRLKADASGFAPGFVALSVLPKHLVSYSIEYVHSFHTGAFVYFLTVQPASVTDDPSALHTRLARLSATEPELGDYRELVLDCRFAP
Chain of Macrophage-stimulating protein receptor (Homo sapiens) (Q04912 310-1400 limits assumed): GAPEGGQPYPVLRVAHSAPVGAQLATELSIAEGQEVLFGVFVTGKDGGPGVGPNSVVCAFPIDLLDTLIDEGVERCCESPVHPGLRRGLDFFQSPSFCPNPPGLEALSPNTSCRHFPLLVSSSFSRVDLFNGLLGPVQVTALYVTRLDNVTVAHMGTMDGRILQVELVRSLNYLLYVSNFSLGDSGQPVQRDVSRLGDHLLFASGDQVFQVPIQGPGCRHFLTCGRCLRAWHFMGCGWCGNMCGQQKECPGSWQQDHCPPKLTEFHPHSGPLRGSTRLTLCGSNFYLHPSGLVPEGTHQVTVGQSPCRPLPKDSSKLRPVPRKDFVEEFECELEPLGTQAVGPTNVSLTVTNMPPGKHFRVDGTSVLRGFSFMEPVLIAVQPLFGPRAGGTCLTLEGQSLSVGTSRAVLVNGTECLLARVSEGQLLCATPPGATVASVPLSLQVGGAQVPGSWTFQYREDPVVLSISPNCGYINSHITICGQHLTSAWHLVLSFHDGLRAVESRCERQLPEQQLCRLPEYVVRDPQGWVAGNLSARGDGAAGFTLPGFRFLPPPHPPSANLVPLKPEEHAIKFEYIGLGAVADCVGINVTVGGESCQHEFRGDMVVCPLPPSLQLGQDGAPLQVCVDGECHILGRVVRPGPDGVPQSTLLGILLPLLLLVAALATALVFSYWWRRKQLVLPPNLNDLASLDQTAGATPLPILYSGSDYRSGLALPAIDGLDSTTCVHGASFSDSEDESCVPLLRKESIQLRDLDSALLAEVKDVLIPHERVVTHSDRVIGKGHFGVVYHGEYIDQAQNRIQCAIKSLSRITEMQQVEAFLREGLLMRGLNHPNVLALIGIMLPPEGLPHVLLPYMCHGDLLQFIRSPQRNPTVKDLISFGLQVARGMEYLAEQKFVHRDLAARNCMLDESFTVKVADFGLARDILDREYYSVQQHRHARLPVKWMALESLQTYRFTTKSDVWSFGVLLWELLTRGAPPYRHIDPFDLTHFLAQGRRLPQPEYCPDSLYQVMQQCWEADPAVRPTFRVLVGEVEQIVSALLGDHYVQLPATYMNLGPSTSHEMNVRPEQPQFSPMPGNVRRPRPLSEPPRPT
Experiment [14] is described as follows: Inhibition of PKA at 10 uM.
In experiment [15] the target is Glycogen synthase kinase-3 beta (Homo sapiens) (UniProt P49841). Nature of the experiment: Inhibition of GSK3-beta at 10 uM.
The target of experiment [16] is Bcr/Abl fusion protein (Homo sapiens) (UniProt P00519+P11274). The experiment in a line: Inhibition of Bcr-Abl at 10 uM. It is filed as protein assay.
Experiment [17] can be described thus: Inhibition of Bcr-Abl T315 mutant at 10 uM.
Experiment [18] addresses Cyclin-dependent kinase 1 (Homo sapiens) (UniProt P06493). The experiment in a line: Inhibition of Cdk1 at 10 uM.
The target of experiment [19] is Cyclin-dependent kinase 2 (Homo sapiens) (UniProt P24941). Nature of the experiment: Inhibition of Cdk2 at 10 uM.
The target of experiment [20] is Proto-oncogene tyrosine-protein kinase Src (Homo sapiens) (UniProt P12931). Nature of the experiment: Inhibition of Src at 10 uM.
Chain of Proto-oncogene tyrosine-protein kinase Src (Homo sapiens) (P12931 2-536 limits assumed): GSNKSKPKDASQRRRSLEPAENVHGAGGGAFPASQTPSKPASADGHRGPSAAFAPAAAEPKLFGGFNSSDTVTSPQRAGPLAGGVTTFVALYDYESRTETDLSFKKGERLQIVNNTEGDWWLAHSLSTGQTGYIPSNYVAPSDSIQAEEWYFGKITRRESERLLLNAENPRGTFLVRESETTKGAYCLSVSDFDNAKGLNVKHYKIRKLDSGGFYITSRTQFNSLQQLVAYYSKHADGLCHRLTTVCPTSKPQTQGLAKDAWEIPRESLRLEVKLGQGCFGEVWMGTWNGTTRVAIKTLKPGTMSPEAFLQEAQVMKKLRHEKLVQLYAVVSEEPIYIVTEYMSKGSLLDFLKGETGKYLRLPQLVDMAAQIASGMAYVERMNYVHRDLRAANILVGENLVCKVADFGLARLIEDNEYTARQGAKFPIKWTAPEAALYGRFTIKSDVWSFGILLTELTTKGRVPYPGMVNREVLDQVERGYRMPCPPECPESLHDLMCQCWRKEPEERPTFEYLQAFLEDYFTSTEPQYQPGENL
Experiment [21] concerns the target T2, Aurora kinase A (Homo sapiens) (UniProt O14965).
T2 sequence (whole entry): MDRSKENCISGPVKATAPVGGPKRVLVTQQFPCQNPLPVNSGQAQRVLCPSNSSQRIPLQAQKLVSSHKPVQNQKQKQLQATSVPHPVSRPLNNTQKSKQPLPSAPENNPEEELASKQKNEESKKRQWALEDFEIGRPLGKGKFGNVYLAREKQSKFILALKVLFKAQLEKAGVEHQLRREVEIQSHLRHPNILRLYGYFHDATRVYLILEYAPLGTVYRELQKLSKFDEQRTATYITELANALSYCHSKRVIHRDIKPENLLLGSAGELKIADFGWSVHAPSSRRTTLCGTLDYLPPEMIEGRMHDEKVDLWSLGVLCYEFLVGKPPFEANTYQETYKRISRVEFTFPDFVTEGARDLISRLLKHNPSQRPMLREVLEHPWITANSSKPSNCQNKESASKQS
The experiment in a line: Inhibition of Aurora A at 10 uM.

Experiment [22] addresses Aurora kinase B (Homo sapiens) (UniProt Q96GD4). The experiment in a line: Inhibition of Aurora B at 10 uM.
Experiment [23] deals with Serine/threonine-protein kinase PLK1 (Homo sapiens) (UniProt P53350). Nature of the experiment: Inhibition of Plk1 at 10 uM.
Chain of Serine/threonine-protein kinase PLK1 (Homo sapiens) (P53350 whole entry): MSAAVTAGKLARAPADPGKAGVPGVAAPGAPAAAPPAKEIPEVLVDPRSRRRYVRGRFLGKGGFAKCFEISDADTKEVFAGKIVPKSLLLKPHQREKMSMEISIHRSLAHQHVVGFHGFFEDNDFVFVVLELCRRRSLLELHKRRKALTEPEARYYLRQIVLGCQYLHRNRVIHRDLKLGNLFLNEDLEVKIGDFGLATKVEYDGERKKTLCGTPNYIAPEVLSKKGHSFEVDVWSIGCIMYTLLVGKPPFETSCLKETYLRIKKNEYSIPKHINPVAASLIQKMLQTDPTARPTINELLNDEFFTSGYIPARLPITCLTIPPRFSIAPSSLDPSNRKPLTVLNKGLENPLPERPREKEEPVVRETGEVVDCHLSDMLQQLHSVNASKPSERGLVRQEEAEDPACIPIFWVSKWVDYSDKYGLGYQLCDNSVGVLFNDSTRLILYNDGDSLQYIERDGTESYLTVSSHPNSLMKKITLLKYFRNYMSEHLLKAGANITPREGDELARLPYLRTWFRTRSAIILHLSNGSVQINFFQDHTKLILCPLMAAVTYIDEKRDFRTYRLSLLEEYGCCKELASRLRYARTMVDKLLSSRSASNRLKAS

pIC50, pKi: −log10 of the molar value. Bounds are passed on as bounds.

Chain of Cyclin-dependent kinase 1 (Homo sapiens) (P06493 whole entry, looked up): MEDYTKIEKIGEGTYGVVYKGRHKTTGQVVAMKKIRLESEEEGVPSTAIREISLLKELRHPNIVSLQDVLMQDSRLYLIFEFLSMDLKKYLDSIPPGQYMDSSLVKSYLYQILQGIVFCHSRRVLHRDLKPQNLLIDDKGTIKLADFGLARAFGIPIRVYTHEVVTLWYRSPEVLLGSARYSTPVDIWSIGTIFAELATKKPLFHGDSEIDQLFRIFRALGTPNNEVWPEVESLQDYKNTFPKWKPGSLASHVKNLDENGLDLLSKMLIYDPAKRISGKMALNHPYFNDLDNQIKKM

As usually defined, the pIC50 is −log10 of the IC50, conventionally taken in molar units. What is called pKi is −log10 of the Ki, conventionally taken in molar units. The inhibition is how much of the control response was suppressed. A higher inhibition goes with a response far below the control. In the case of `CC(C)c1cccc(-n2cc(-c3ccccc3NCc3ccncc3)nn2)c1`, the pIC50 was 6.96 in experiment [1], 6.89 in [2] and 6.82 in [3]. For the same compound, the pKi is 6.80 in experiment [4] and 6.85 in experiment [5]. The inhibition in experiment [6], in experiment [7], in [8], in experiment [9], in [10] and in experiment [11] was less than 30% throughout. Besides, the inhibition in experiment [12], in experiment [13], in experiment [14], in experiment [15], in [16] and in [17] was less than 30% each time. Also, the inhibition in [18], in experiment [19], in experiment [20], in [21], in experiment [22] and in experiment [23] was less than 30% each time.

For `Clc1cccc(-n2cc(-c3ccccc3NCc3ccncc3)nn2)c1`, the figures for the pIC50 in [1], in experiment [2] and in experiment [3] were 7.06, 6.89 and 6.80, respectively. For the same compound, the negative-log Ki (pKi) in experiment [4] is 6.92; in experiment [5], 6.96. Further, the inhibition in experiment [6], in experiment [7], in experiment [8], in experiment [9], in experiment [10] and in experiment [11] was less than 30% in each case. Also, the inhibition in [12], in [13], in experiment [14], in [15], in experiment [16] and in experiment [17] was less than 30% each time. Moreover, the inhibition in [18], in [19], in experiment [20], in experiment [21], in experiment [22] and in [23] was less than 30% in each case.

As to `FC(F)(F)c1cccc(-n2cc(-c3ccccc3NCc3ccncc3)nn2)c1`, the pIC50 in [1] is 7.29; in experiment [2], 7.18; in experiment [3] it was 7.02. Moreover, the pKi in experiment [4] is 7.05; in experiment [5], 7.10. The inhibition in experiment [6], in experiment [7], in experiment [8], in experiment [9], in [10] and in experiment [11] was less than 30% throughout. Besides, the inhibition in [12], in [13], in [14], in [15], in experiment [16] and in experiment [17] was less than 30% each time. In addition, the inhibition in [18], in experiment [19], in [20], in experiment [21], in experiment [22] and in [23] was less than 30% throughout.
